Results reported in ChEMBL document CHEMBL1144552, “Synthesis and antitumor activities of a series of novel quinoxalinhydrazides” (Bioorg Med Chem, 2007).
Active and inactive are the calls of the source. The rule behind the calls is not given here.

Assays:
MDA-MB-435 [1] = test: Cytotoxicity against human MDA-MB-435 cells after 72 hrs by MTT assay; format: cell-based; settings: MDA-MB-435, 72 h
Procedure, shortened: (§1)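 Monolayer cultures in RPMI 1640 with 10% FBS and 2 mmol/L L-glutamine, 37 °C, 5% CO2, used in exponential growth and checked for mycoplasma by PCR. Cells were seeded in 96-well plates, allowed to attach, then exposed continuously to drug for 72 h. MTT (final 0.5 mg/mL) was added for 4 h at 37 °C, formazan dissolved in DMSO, absorbance read at 570 nm. Triplicate.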

HCT-116 [2] = test: Cytotoxicity against human HCT116 cells expressing p53 gene after 72 hrs by MTT assay; format: cell-based; settings: HCT-116, 72 h; procedure, shortened: as §1
HCT-116 [3] = test: Cytotoxicity against p53 deficient human HCT116 cells after 72 hrs by MTT assay; format: cell-based; settings: HCT-116, 72 h; procedure, shortened: as §1
HT-29 [4] = test: Cytotoxicity against human HT29 cells after 72 hrs by MTT assay; format: cell-based; settings: HT-29, 72 h; procedure, shortened: as §1
LNCaP [5] = test: Cytotoxicity against human LNCap cells after 72 hrs by MTT assay; format: cell-based; procedure, shortened: as §1
MDA-MB-435 [6] = test: Inhibition of colony formation of human MDA-MB-435 cells at >=1 uM after 24 hrs; format: functional, cell-based
Procedure, shortened: (§2)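 Cells were plated at 100 cells/well in 6-well plates and allowed to attach. Serial dilutions were added the next day for 24 h exposure. Cells were then washed in PBS and grown in drug-free medium for 8–10 days until colonies formed. Colonies were fixed in 1% glutaraldehyde for 30 min, stained with 2% crystal violet for 30 min, imaged and counted. Means of at least three independent experiments.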

HCT-116 [7] = test: Inhibition of colony formation of p53 expressing human HCT116 cells at >=1 uM after 24 hrs; format: functional, cell-based; procedure, shortened: as §2
HCT-116 [8] = test: Inhibition of colony formation of p53 deficient human HCT116 cells at >=1 uM after 24 hrs; format: functional, cell-based; procedure, shortened: as §2
HT-29 [9] = test: Inhibition of colony formation of human HT29 cells at >=1 uM after 24 hrs; format: functional, cell-based; procedure, shortened: as §2
LNCaP [10] = test: Inhibition of colony formation of human LNCap cells at >=1 uM after 24 hrs; format: functional, cell-based; procedure, shortened: as §2

SMILES: O=C(NNc1nc2ccccc2n2cccc12)c1ccc2cc[nH]c2c1
- IC50 (MDA-MB-435 [1]): > 20 µM
- IC50 (HCT-116 [2]): > 20 µM
- IC50 (HCT-116 [3]): > 20 µM
- IC50 (HT-29 [4]): > 20 µM

SMILES: O=C(NNc1nc2ccccc2n2cccc12)c1cc2ccccc2[nH]1
- IC50 (MDA-MB-435 [1]): > 20 µM
- IC50 (HCT-116 [2]): > 20 µM
- IC50 (HCT-116 [3]): > 20 µM
- IC50 (HT-29 [4]): > 20 µM

SMILES: O=C(NNc1nc2cc(F)ccc2n2cccc12)c1ccco1
- IC50 (MDA-MB-435 [1]): > 20 µM
- IC50 (HCT-116 [2]): > 20 µM
- IC50 (HCT-116 [3]): > 20 µM
- IC50 (HT-29 [4]): > 20 µM

SMILES: NCCC(=O)NNc1nc2ccccc2n2cccc12
- IC50 (MDA-MB-435 [1]): > 20 µM
- IC50 (HCT-116 [2]): > 20 µM
- IC50 (HCT-116 [3]): > 20 µM
- IC50 (HT-29 [4]): > 20 µM

SMILES: O=C(NNc1nc2cc(F)ccc2n2cccc12)c1cnccn1
- IC50 (MDA-MB-435 [1]): 4 µM
- IC50 (HCT-116 [2]): 0.6 µM
- IC50 (HCT-116 [3]): 0.9 µM
- IC50 (HT-29 [4]): 0.9 µM
- IC50 (LNCaP [5]): 0.4 µM

SMILES: COc1ccccc1C(=O)NNc1nc2ccccc2n2cccc12
- IC50 (MDA-MB-435 [1]): > 20 µM
- IC50 (HCT-116 [2]): > 20 µM
- IC50 (HCT-116 [3]): > 20 µM
- IC50 (HT-29 [4]): > 20 µM

SMILES: O=C(NNc1nc2cc(F)ccc2n2cccc12)c1cnc2ccccc2n1
- IC50 (MDA-MB-435 [1]): 15 µM
- IC50 (HCT-116 [2]): 8 µM
- IC50 (HCT-116 [3]): 11 µM
- IC50 (HT-29 [4]): 13 µM

SMILES: O=C(NNc1nc2ccccc2n2cccc12)C1CSCN1 (centres undefined)
- IC50 (MDA-MB-435 [1]): > 20 µM
- IC50 (HCT-116 [2]): 15 µM
- IC50 (HCT-116 [3]): 10 µM
- IC50 (HT-29 [4]): 14 µM

SMILES: O=C(NNc1nc2ccccc2n2cccc12)c1c[nH]c2ccccc12
- IC50 (MDA-MB-435 [1]): > 20 µM
- IC50 (HCT-116 [2]): > 20 µM
- IC50 (HCT-116 [3]): > 20 µM
- IC50 (HT-29 [4]): > 20 µM

SMILES: O=C(NNc1nc2cc(F)ccc2n2cccc12)c1ccccn1
- IC50 (MDA-MB-435 [1]): > 20 µM
- IC50 (HCT-116 [2]): > 20 µM
- IC50 (HCT-116 [3]): > 20 µM
- IC50 (HT-29 [4]): 17 µM
- IC50 (LNCaP [5]): > 20 µM

SMILES: O=C(NNc1nc2cccc(F)c2n2cccc12)c1cnccn1
- IC50 (MDA-MB-435 [1]): 3 µM
- IC50 (HCT-116 [2]): 0.4 µM
- IC50 (HCT-116 [3]): 0.3 µM
- IC50 (HT-29 [4]): 0.3 µM
- IC50 (LNCaP [5]): 0.4 µM
- Activity (MDA-MB-435 [6]): Active
- Activity (HCT-116 [7]): Active
- Activity (HCT-116 [8]): Active
- Activity (HT-29 [9]): Active
- Activity (LNCaP [10]): Active

SMILES: O=C(NNc1nc2cc(F)ccc2n2cccc12)c1cccs1
- IC50 (MDA-MB-435 [1]): > 20 µM
- IC50 (HCT-116 [2]): > 20 µM
- IC50 (HCT-116 [3]): > 20 µM
- IC50 (HT-29 [4]): > 20 µM

SMILES: O=C(NNc1nc2cc(F)ccc2n2cccc12)c1cccnc1
- IC50 (MDA-MB-435 [1]): > 20 µM
- IC50 (HCT-116 [2]): > 20 µM
- IC50 (HCT-116 [3]): > 20 µM
- IC50 (HT-29 [4]): > 20 µM

SMILES: O=C(NNc1nc2cc(F)ccc2n2cccc12)c1ccccc1F
- IC50 (MDA-MB-435 [1]): > 20 µM
- IC50 (HCT-116 [2]): > 20 µM
- IC50 (HCT-116 [3]): > 20 µM
- IC50 (HT-29 [4]): > 20 µM
